Laboratory results as given in ChEMBL document CHEMBL3351848, “Novel insights into structure and function of factor XIIIa-inhibitor tridegin” (J Med Chem, 2014).
The source made the active and inactive calls. No cut-off for these calls is given here. Residues, ends and D or L forms follow the SMILES beside them.

Key:
[1] = target: T1, Coagulation factor XIII A chain (Homo sapiens) (UniProt P00488); test: Binding affinity to nonactivated recombinant F13A subunit (unknown origin) by microscale thermophoresis method
T1 sequence (whole entry): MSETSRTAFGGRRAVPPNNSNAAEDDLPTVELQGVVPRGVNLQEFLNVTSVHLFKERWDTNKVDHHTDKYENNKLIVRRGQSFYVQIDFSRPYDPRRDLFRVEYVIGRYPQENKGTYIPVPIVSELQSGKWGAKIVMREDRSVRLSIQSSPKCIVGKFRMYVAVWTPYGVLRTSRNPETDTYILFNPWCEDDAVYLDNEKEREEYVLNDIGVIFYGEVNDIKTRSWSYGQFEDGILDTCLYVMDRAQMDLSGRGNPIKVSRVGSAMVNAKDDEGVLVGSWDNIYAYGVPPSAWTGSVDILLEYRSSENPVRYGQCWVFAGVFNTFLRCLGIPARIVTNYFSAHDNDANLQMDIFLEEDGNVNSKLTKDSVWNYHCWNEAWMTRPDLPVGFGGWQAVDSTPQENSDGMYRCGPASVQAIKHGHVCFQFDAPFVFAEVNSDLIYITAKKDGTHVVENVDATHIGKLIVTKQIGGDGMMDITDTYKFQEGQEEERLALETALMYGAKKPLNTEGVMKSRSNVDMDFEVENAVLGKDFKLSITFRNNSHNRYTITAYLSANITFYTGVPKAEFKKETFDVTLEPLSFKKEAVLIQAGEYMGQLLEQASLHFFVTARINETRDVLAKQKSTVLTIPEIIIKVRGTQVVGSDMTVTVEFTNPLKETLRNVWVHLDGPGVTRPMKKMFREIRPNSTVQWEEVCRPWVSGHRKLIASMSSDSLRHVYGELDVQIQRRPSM
Procedure, shortened: (§1)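 Carboxyfluorescein-labeled peptide (2 μM solution, before mixing) in 50 mM Tris-HCl pH 7.5, 0.9% w/v NaCl, with Tween-20 to 0.1% final. Mixed with an equal volume of protein (FXIIIa, FXIII-A or FXIII-B) in the same buffer, 15 concentrations spanning 3.1 μM to 0.1 nM. After 20 min incubation, the mixture was loaded into glass capillaries and thermophoresis read three times per capillary.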

[2] = target: T2, Protein-glutamine gamma-glutamyltransferase (Homo sapiens) (UniProt P21980); test: Inhibition of human TGase-2 using fluorogenic FRET substrate at 10 uM
T2 sequence (whole entry): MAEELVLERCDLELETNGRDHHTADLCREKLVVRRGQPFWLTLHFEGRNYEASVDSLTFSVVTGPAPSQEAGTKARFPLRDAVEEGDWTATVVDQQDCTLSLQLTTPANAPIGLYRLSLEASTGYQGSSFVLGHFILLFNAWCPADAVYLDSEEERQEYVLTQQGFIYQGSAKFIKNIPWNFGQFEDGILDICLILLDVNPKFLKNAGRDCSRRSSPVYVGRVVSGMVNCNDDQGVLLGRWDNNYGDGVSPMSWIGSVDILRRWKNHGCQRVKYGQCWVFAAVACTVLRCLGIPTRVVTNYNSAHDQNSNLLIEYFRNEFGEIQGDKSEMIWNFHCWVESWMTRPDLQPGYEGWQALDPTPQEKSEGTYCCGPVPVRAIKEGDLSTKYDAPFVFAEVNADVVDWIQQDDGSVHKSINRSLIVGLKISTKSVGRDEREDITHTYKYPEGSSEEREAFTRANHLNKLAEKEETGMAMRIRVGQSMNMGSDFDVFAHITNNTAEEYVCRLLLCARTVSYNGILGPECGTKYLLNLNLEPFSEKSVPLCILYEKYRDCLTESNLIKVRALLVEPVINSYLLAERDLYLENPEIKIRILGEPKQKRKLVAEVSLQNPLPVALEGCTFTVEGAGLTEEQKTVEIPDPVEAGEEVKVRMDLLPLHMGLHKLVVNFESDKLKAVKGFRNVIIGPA

[3] = target: T1, Coagulation factor XIII A chain (Homo sapiens); test: Inhibition of recombinant F13a (unknown origin) using H-Tyr-Glu(pNA)-Val-Lys-Val-Ile-Gly-NH2 as substrate by chromogenic assay
[4] = target: T3, Coagulation factor XIII B chain (Homo sapiens) (UniProt P05160); test: Binding affinity to nonactivated recombinant F13B subunit (unknown origin) by microscale thermophoresis method; procedure, shortened: as §1
T3 sequence (whole entry): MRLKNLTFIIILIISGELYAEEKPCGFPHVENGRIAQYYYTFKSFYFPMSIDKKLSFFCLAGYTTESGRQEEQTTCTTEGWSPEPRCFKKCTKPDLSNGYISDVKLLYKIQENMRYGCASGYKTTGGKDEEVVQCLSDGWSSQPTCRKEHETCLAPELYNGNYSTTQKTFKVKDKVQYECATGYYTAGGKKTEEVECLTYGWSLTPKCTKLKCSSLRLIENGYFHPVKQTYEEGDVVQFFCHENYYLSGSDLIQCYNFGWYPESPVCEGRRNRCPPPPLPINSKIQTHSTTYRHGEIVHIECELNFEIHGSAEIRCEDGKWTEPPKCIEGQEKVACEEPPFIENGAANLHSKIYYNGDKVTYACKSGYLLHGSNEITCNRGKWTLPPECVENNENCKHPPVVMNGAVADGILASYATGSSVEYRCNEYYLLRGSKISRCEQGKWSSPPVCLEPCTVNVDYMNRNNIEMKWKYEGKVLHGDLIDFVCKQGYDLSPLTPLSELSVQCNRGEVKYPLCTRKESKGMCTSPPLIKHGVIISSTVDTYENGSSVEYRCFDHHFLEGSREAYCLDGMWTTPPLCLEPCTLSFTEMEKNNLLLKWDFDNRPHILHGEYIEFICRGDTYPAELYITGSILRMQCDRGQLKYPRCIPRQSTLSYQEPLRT

CC[C@H](C)[C@H](NC(=O)CNC(=O)[C@H](CCC(N)=O)NC(=O)[C@H](Cc1cnc[nH]1)NC(=O)[C@H](Cc1c[nH]c2ccccc12)NC(=O)[C@H](CCC(=O)O)NC(=O)[C@H](CCCCN)NC(=O)[C@H](CS)NC(=O)[C@@H]1CCCN1C(=O)[C@H](CC(C)C)NC(=O)[C@H](CC(C)C)NC(=O)[C@@H](N)CCCCN)C(=O)N1CCC[C@H]1C(=O)N[C@@H](CC(N)=O)C(=O)N1CCC[C@H]1C(=O)N[C@@H](CCCNC(=N)N)C(=O)N[C@@H](CS)C(=O)N[C@@H](Cc1c[nH]c2ccccc12)C(=O)N[C@@H](CS)C(=O)NCC(=O)N[C@@H](C)C(=O)N[C@@H](CC(=O)O)C(=O)N[C@@H](CC(C)C)C(=O)N[C@@H](CCC(=O)O)C(=O)N[C@@H](CS)C(=O)N[C@@H](C)C(=O)N[C@@H](CCC(N)=O)C(=O)N[C@@H](CC(=O)O)C(=O)N[C@@H](CCC(N)=O)C(=O)N[C@@H](Cc1ccc(O)cc1)C(=O)N[C@@H](CS)C(=O)N[C@@H](C)C(=O)N[C@@H](Cc1ccccc1)C(=O)N[C@H](C(=O)N1CCC[C@H]1C(=O)N[C@@H](CCC(N)=O)C(=O)N[C@@H](CS)C(=O)O)[C@@H](C)CC (H-KLLPCKEWHQGIPNPRCWCGADLECAQDQYCAFIPQC-OH)
Activity [1]: inactive
inhibition [2]: < 10%
inhibition [3]: inactive
Activity [4]: inactive
